Results: ChEMBL document CHEMBL1255300, “Pharmacodynamics of the antibacterial effect and emergence of resistance to tomopenem, formerly RO4908463/CS-023, in an in vitro pharmacokinetic model of Staphylococcus aureus infection” (Antimicrob Agents Chemother, 2008)
In brackets after ≈: the same amount, converted by molar mass. Activity calls are given as the source filed them. The calls are words filed in the database; no cut-off is given here.

What was measured:
Staphylococcus aureus [1] = experiment: T>MIC for 1-log drop in count in methicillin-resistant Staphylococcus aureus 33829 in in vitro pharmacokinetic model after 24 hrs using 10^6 CFU/ml inoculum; assay type: functional
Staphylococcus aureus [2] = experiment: Antibacterial activity against methicillin-resistant Staphylococcus aureus 33827 infected in in vitro pharmacokinetic model assessed as reduction in viable count at 750 mg, iv every 8 hrs measured after 24 hrs using 10^8 CFU/ml inoculum; assay type: functional
How it was run: (§1)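 Single-compartment dilutional in vitro PK model, 10% Mueller-Hinton broth, 37°C, stirred, dilution 132 ml/h. […] Inoculum 10^6 CFU/ml (added 45 min pre-dose) or 10^8 CFU/ml (run overnight). Viable counts by spiral plating, beta-lactamase neutralization, detection limit 10^2 CFU/ml. At least triplicate.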

Staphylococcus aureus [3] = experiment: Antibacterial activity against methicillin-resistant Staphylococcus aureus 33820 infected in in vitro pharmacokinetic model assessed as reduction in viable count at 1500 mg, iv every 8 hrs measured after 24 hrs using 10^6 CFU/ml inoculum; assay type: functional
How it was run: (§2)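 Single-compartment dilutional in vitro PK model, 37°C, stirred, in 10% Mueller-Hinton broth. […] Inoculum 10^6 CFU/ml from a 24-h plate culture was added 45 min before dosing. Viable counts by spiral plating on nutrient agar with β-lactamase neutralization. Log change was taken from time 0; detection limit 10^2 CFU/ml; at least triplicate.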

Staphylococcus aureus [4] = experiment: AUBKC (0 to 48 hrs) in methicillin-sensitive Staphylococcus aureus 5956 infected in in vitro pharmacokinetic model at 750 mg, iv every 8 hrs using 10^6 CFU/ml inoculum; assay type: functional
Staphylococcus aureus [5] = experiment: Antibacterial activity against methicillin-resistant Staphylococcus aureus 33815 in in vitro pharmacokinetic model assessed as viable count at 4 times of MIC; assay type: functional
How it was run: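 Preexposure population analysis profile: model sample at time zero plated on nutrient agar with tomopenem at multiples of the MIC. Growth counted as log CFU/ml, detection limit 2 log10.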

Staphylococcus aureus [6] = experiment: Antibacterial activity against methicillin-resistant Staphylococcus aureus 33921 by broth dilution method; assay type: functional
How it was run: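 MIC by CLSI broth dilution, or by broth dilution in 10% Mueller-Hinton broth at nondoubling dilutions.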

Staphylococcus aureus [7] = experiment: AUBKC (0 to 48 hrs) in methicillin-resistant Staphylococcus aureus 33827 infected in in vitro pharmacokinetic model at 750 mg, iv every 8 hrs using 10^6 CFU/ml inoculum; assay type: functional
How it was run: (§3)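 Single-compartment dilutional in vitro PK model at 37°C in 10% Mueller-Hinton broth, stirred, flow 132 ml/h. […] Inoculum 10^6 CFU/ml added 45 min before dosing, or 10^8 CFU/ml run overnight. Viable counts with β-lactamase neutralisation. AUBKC by log-linear trapezoidal rule, at least triplicate.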

Staphylococcus aureus [8] = experiment: Antibacterial activity against methicillin-resistant Staphylococcus aureus 33829 in in vitro pharmacokinetic model assessed as viable count at 4 times of MIC; assay type: functional
How it was run: (§4)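 Preexposure population analysis: time-zero model samples plated on nutrient agar without drug and with drug at multiples of the 10% broth MIC. Growth reported as log CFU/ml, detection limit 2 log10.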

Staphylococcus aureus [9] = experiment: Antibacterial activity against methicillin-resistant Staphylococcus aureus 33815 infected in in vitro pharmacokinetic model assessed as reduction in viable count at 750 mg, iv every 8 hrs measured after 12 hrs using 10^8 CFU/ml inoculum; assay type: functional
How it was run: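 PK model at 37°C in 10% MHB. […] A 0.5 McFarland suspension (1 ml) was added and the model run overnight to reach 10^8 CFU/ml before dosing. Counts were spiral-plated on nutrient agar with β-lactamase. Change in log CFU/ml was measured from time 0; at least triplicate.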

Staphylococcus aureus [10] = experiment: Antibacterial activity against methicillin-resistant Staphylococcus aureus 33820 infected in in vitro pharmacokinetic model assessed as time required to 99.9% killing at 750 mg, iv every 8 hrs using 10^6 CFU/ml inoculum; assay type: functional
Staphylococcus aureus [11] = experiment: AUBKC (0 to 48 hrs) in methicillin-resistant Staphylococcus aureus 33922 infected in in vitro pharmacokinetic model at 1500 mg, iv every 8 hrs using 10^8 CFU/ml inoculum; assay type: functional; how it was run: as §3
Staphylococcus aureus [12] = experiment: Antibacterial activity against methicillin-resistant Staphylococcus aureus 33922 in in vitro pharmacokinetic model assessed as viable count at 2 times of MIC; assay type: functional
Staphylococcus aureus [13] = experiment: Antibacterial activity against methicillin-sensitive Staphylococcus aureus 5956 infected in in vitro pharmacokinetic model assessed as time required to 99.9% killing at 1500 mg, iv every 8 hrs using 10^6 CFU/ml inoculum; assay type: functional
Staphylococcus aureus [14] = experiment: AUBKC (0 to 24 hrs) in methicillin-resistant Staphylococcus aureus 33815 infected in in vitro pharmacokinetic model at 1500 mg, iv every 8 hrs using 10^8 CFU/ml inoculum; assay type: functional; how it was run: as §3
Staphylococcus aureus [15] = experiment: T>MIC for 3-log drop in count in methicillin-sensitive Staphylococcus aureus 5956 in in vitro pharmacokinetic model after 24 hrs using 10^8 CFU/ml inoculum; assay type: functional
How it was run: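 Dose-ranging: 7–13 simulated regimens per strain giving T>MIC of 0–100% (MIC from 10% MHB), at 106 or 10^8 CFU/ml as stated.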

Staphylococcus aureus [16] = experiment: Antibacterial activity against methicillin-resistant Staphylococcus aureus 33922 infected in in vitro pharmacokinetic model assessed as time required to 99% killing at 1500 mg, iv every 8 hrs using 10^8 CFU/ml inoculum; assay type: functional
Staphylococcus aureus [17] = experiment: Antibacterial activity against methicillin-resistant Staphylococcus aureus 33815 assessed as viable count at 2 times of MIC after 24 hrs using 10^6 CFU/ml inoculum; assay type: functional, organism-based
How it was run: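 Population analysis during tomopenem dose-ranging runs in the in vitro PK model (10^6 CFU/ml, T>MIC 0-100%). […] Growth counted as log CFU/ml, detection limit 2 log10.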

Staphylococcus aureus [18] = experiment: Antibacterial activity against methicillin-resistant Staphylococcus aureus 33921 in in vitro pharmacokinetic model assessed as viable count at 6 times of MIC; assay type: functional; how it was run: as §4
Staphylococcus aureus [19] = experiment: Antibacterial activity against methicillin-resistant Staphylococcus aureus 33829 infected in in vitro pharmacokinetic model assessed as reduction in viable count at 1500 mg, iv every 8 hrs measured after 24 hrs using 10^6 CFU/ml inoculum; assay type: functional; how it was run: as §1
Staphylococcus aureus [20] = experiment: T>MIC for 1-log drop in count in methicillin-resistant Staphylococcus aureus 33922 in in vitro pharmacokinetic model after 24 hrs using 10^8 CFU/ml inoculum; assay type: functional
Staphylococcus aureus [21] = experiment: Antibacterial activity against methicillin-resistant Staphylococcus aureus 33921 in in vitro pharmacokinetic model assessed as viable count at 4 times of MIC; assay type: functional; how it was run: as §4
Staphylococcus aureus [22] = experiment: Antibacterial activity against methicillin-resistant Staphylococcus aureus 33815 infected in in vitro pharmacokinetic model assessed as reduction in viable count at 1500 mg, iv every 8 hrs measured after 24 hrs using 10^6 CFU/ml inoculum; assay type: functional; how it was run: as §2
Staphylococcus aureus [23] = experiment: AUBKC (0 to 48 hrs) in methicillin-resistant Staphylococcus aureus 33820 infected in in vitro pharmacokinetic model at 1500 mg, iv every 8 hrs using 10^6 CFU/ml inoculum; assay type: functional; how it was run: as §3
Staphylococcus aureus [24] = experiment: Antibacterial activity against methicillin-resistant Staphylococcus aureus 33827 by 10% MH broth method; assay type: functional
How it was run: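 Broth dilution MIC per CLSI, run in 10% Mueller-Hinton broth at nondoubling dilutions.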

Staphylococcus aureus [25] = experiment: AUBKC (0 to 24 hrs) in methicillin-resistant Staphylococcus aureus 33829 infected in in vitro pharmacokinetic model at 750 mg, iv every 8 hrs using 10^6 CFU/ml inoculum; assay type: functional; how it was run: as §3

Structure (SMILES): C[C@@H](O)[C@H]1C(=O)N2C(C(=O)O)=C(S[C@H]3C[C@@H](C(=O)N4CC[C@H](NC(=O)CNC(=N)N)C4)N(C)C3)[C@H](C)[C@H]12 [TOMOPENEM]
- fT>MIC (Staphylococcus aureus [1]): 16.8%
- log10CFU/ml (Staphylococcus aureus [2]): 5.2
- log10CFU/ml (Staphylococcus aureus [3]): 4.2
- AUBC (Staphylococcus aureus [4]): 27.6 log10CFU/ml.hr
- log10CFU/ml (Staphylococcus aureus [5]): <2
- MIC (Staphylococcus aureus [6]): 0.5 µg/mL (≈ 0.93 µM)
- AUBC (Staphylococcus aureus [7]): 44.9 log10CFU/ml.hr
- log10CFU/ml (Staphylococcus aureus [8]): 5.4
- log10CFU/ml (Staphylococcus aureus [9]): 1.7
- Time (Staphylococcus aureus [10]): 12 h
- AUBC (Staphylococcus aureus [11]): 124.7 log10CFU/ml.hr
- log10CFU/ml (Staphylococcus aureus [12]): 8.3
- Time (Staphylococcus aureus [13]): 8 h
- AUBC (Staphylococcus aureus [14]): 103.5 log10CFU/ml.hr
- fT>MIC (Staphylococcus aureus [15]): 12.8%
- Time (Staphylococcus aureus [16]): 16 h
- Activity (Staphylococcus aureus [17]): Active
- log10CFU/ml (Staphylococcus aureus [18]): < 2
- log10CFU/ml (Staphylococcus aureus [19]): 4.2
- fT>MIC (Staphylococcus aureus [20]): 2%
- log10CFU/ml (Staphylococcus aureus [21]): <2
- log10CFU/ml (Staphylococcus aureus [22]): 4.2
- AUBC (Staphylococcus aureus [23]): 23.4 log10CFU/ml.hr
- MIC (Staphylococcus aureus [24]): 0.75 µg/mL (≈ 1.39 µM)
- AUBC (Staphylococcus aureus [25]): 25 log10CFU/ml.hr
